# Screens deposited in PubChem by several laboratories.
# MEKK2 mut-MEK5 = signal of MEK5 binding to mutant human MEKK2 PB1 domain; bead flow cytometry, Alexa488-MEK5 binding to MEKK2 mutant; percent response, % at 10 µM; 290,000 tested, 0.35% active; AID 1530; in the data active means percent response above about 24%, passing the limit was not always enough
# UBC13 inh = blocks human UBC13 polyubiquitin chain formation | P61088 | TR-FRET | inhibition, % at 20 µM | 330,000 tested, 0.47% active; in the data active means inhibition above about 45%, passing the limit was not always enough
# Pemphigus Ab inh = inhibitors of pemphigus antibody binding to human desmoglein-3. P32926. binding (percent of control), % at 10 µM. DSG3-coupled beads, scFv-anti-DSG3-GFP binding, flow cytometry; stronger effect = lower value. 310,000 tested, 0.48% active. AID 588358;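 active means binding more than 3 SD below its plate's average and above zero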;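 further: hits lower antibody fragment binding to DSG3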
# Target sequence (P32926 whole entry, looked up, the tested form may be a part): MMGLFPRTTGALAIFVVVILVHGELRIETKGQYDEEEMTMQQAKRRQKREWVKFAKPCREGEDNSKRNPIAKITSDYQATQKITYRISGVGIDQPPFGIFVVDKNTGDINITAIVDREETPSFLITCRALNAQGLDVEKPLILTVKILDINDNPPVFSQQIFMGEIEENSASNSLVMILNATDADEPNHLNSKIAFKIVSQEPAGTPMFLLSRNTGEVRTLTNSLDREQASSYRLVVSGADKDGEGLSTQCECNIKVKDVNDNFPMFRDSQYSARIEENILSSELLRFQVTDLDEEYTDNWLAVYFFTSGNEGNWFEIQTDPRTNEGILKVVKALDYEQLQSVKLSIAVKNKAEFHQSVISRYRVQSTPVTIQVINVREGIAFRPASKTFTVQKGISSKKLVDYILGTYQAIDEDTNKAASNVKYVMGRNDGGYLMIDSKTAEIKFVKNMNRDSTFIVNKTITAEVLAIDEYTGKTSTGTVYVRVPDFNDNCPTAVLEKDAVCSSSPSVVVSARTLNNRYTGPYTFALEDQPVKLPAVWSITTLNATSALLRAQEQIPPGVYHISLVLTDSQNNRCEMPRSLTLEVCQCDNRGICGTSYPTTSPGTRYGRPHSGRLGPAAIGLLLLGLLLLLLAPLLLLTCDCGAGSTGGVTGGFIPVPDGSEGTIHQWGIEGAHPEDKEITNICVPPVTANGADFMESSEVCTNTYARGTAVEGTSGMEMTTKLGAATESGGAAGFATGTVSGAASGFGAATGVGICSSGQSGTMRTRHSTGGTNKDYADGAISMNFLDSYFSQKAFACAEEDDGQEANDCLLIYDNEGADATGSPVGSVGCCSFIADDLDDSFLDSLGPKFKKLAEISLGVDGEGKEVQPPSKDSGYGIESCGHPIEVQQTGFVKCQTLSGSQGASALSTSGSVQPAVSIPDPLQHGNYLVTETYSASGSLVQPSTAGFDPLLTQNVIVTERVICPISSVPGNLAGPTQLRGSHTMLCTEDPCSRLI
# Apaf-1 inh = inhibitors of human Apaf-1 apoptosome. inhibition, % at 20 µM. 330,000 tested, 0.71% active. AID 489030. O14727. reconstituted apoptosome caspase-3 activity, DEVD-Rh110 fluorescence; active means inhibition of at least 40% at 20 µM;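 further: plate controls were DMSO wells for no effect and DEVD-CHO caspase inhibitor wells for full effect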
#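 System: Apoptosome proteins | Medium: Hepes pH 7.5 with detergent and BSA | Also added: Cytochrome c trigger plus (Z-DEVD)2-Rh110 caspase-3 substrate | Incubation: 30 min compound preincubation, 50 min activation, room temperature | Detection: Rhodamine 110 fluorescence at Ex 480/Em 540 nm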
# MEKK2wt PB1 HTS = raises or lowers MEK5 binding to wildtype human MEKK2 PB1 domain | Q9Y2U5 | bead flow cytometry, Alexa488-MEK5 binding to MEKK2 WT; actives lie on both sides | binding response (% of control), % at 10 µM | 290,000 tested, 1.1% active | AID 1531; in the data active means binding response below about 67% or above about 130%
# MEKK3 PB1 HTS = raises or lowers MEK5 binding to the human MEKK3 PB1 domain; binding response (% of control), % at 10 µM; bead-based flow cytometry, Alexa488-MEK5 binding to MEKK3; actives lie on both sides; 0 = blocked by unlabeled MEK5, 100 = vehicle; 290,000 tested, 1.4% active;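 active means binding response more than 3 SD above or below the average of its plate-row segment, actives on both sides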;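 further: Alexa488 bead fluorescence after subtracting the streptavidin-only scavenger bead signal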
# Casp3 UBC13 ctr = caspase-3 inhibition (UBC13 counter-screen); Recombinant caspase-3, Caspase-Glo 3/7 luminescence, 60 min; 1,400 tested, 4% active; shares compounds with UBC13 inh; inhibition, % at 20 µM;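 active means mean inhibition across replicates above about 26%, limit read from the data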;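 further: plate controls were DMSO with caspase-3 for no effect and DMSO wells lacking enzyme for full effect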
# UBC13 conf = confirmation of human UBC13 polyubiquitin inhibitors. AID 488859. UBC13 polyubiquitination, TR-FRET, biochemical. shares compounds with UBC13 inh. inhibition, % at 10 µM. 1,400 tested, 68% active; in the data active means inhibition above about 45%
# Apaf-1 inh conf2 = confirmation of Apaf-1 inhibitors. inhibition, % at 20 µM. reconstituted apoptosome, caspase-3 DEVD-Rh110 fluorescence. shares compounds with Apaf-1 inh. AID 504614. 1,800 tested, 25% active;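 active means mean inhibition of at least 40% at 20 µM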;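 further: plate controls were DMSO wells for no effect and DEVD-CHO caspase inhibitor control wells for full effect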
# Rh110 quench = Rh110 signal interference in Apaf-1 inhibitor counter-screen; 1,800 tested, under 10 active; shares compounds with Apaf-1 inh; Rh110 fluorescence interference, quenched caspase reaction; activation (fluorescence interference), % at 20 µM;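 active means signal rise of 40% or more at 20 µM, treated as a fluorescence artifact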
# Fluor interf inh = Apaf-1 inhibitor counter-screen fluorescence artifact; fluorescence interference counterscreen, Apaf-1 assay format; AID 588538; shares compounds with Apaf-1 inh; 460 tested, under 10 active; IC50, µM; call rule not given here
# * hit, by the source's call; . = no result given. Only some compounds are listed: those with a hit (about 3.2% of all), similar ones and a draw of the others.
SMILES,MEKK2 mut-MEK5,UBC13 inh,Pemphigus Ab inh,Apaf-1 inh,MEKK2wt PB1 HTS,MEKK3 PB1 HTS,Casp3 UBC13 ctr,UBC13 conf,Apaf-1 inh conf2,Rh110 quench,others
Cc1ccc(C)c(N2CCN(C(=S)Nc3ccc4nc(N5CCOCC5)cc(C)c4c3)CC2)c1,-1,-10,106,18,110,126,.,.,.,.,
COc1ccc(-c2sc3cc4c(cc3c2C#CC2(N)CCCCC2)OCO4)cc1,.,85*,112,72*,.,.,2,89*,35,8,
CC(C)(C)CC(C)(C)c1ccc(OCCOCC[N+](C)(C)Cc2ccccc2)cc1,.,92*,145,82*,.,.,-3,91*,43*,21,Fluor interf inh=>100
CC(C(=O)Nc1ncc([N+](=O)[O-])s1)N1C(=O)c2ccccc2S1(=O)=O (stereo unspecified),.,5,93,5,.,.,.,.,.,.,
COC(=O)C1=C(C)N(CC2CC2)C(=NCc2cccc(C(F)(F)F)c2)N[C@H]1c1ccccc1,.,66*,143,57*,.,.,3,75*,14,12,
CCOc1ccc(S(=O)(=O)N2CCN(C(=O)CN3C(=O)NC(C)(C)C3=O)CC2)cc1,.,2,.,18,.,.,.,.,.,.,
C#CCOCCOCCOCCNc1nc(N2CCN(C(=O)C([C@@H](C)O)n3cc([C@@H](N)CCCCN)nn3)CC2)nc(N2CCN(C(=O)[C@H](CO)n3cc([C@@H](N)C(C)C)nn3)CC2)n1 (stereo partly specified),.,105*,105,53*,.,.,-5,111*,8,3,
C=CCOc1ccc(C(=O)c2ccccc2)c(OCC(=O)NC2(C#N)CCCC2)c1,-1,30,93,21,95,98,.,.,.,.,
Cn1nc(-c2ccc(Cl)cc2)c2cc(C(=O)NCC3CCCO3)sc21 (stereo unspecified),2,29,102,9,106,102,.,.,.,.,
CC[C@@H](C)[C@@H]1CN([C@@H](CN2CCC[C@H]2CN2C(N)=NC[C@H]2C(C)C)C(C)C)C(=N)N1CCc1ccc(Cl)c(Cl)c1,.,75*,117,51*,.,.,-2,61*,16,6,
Cc1cc(N)c2cc(NC(=O)/C=C/c3ccccc3Cl)ccc2n1,117*,117*,112,64*,252*,104,-1,129*,77*,-3,Fluor interf inh=>100
CN(C)CCOc1ccc(-c2c(-c3ccsc3)sc3ccccc23)cc1,.,78*,103,71*,.,.,0,74*,24,13,
C#CCOCCOCCOCCNc1nc(N2CCOCC2)nc(N2CCN(C(=O)[C@H](CCCCN)n3cc(CN)nn3)CC2)n1,.,96*,105,49*,.,.,-2,89*,0,7,
CN1CCN(CC(=O)Nc2nc3ccccc3s2)CC1,8,5,104,1,109,100,.,.,.,.,
CC(C)C[C@@H]1CN=C(N)N1C[C@@H]1CCCN1C[C@@H](C(C)C)N1C[C@@H](Cc2ccccc2)N(CCCC2CCCC2)C1=N,.,78*,117,55*,.,.,-4,76*,13,-1,
CCOC(=O)C1(NC(=O)C2(N3C(=O)c4ccccc4C3=O)CCCC2)CCCC1,.,.,94,.,.,.,.,.,.,.,
Cc1cccnc1NC(=O)CN1C(=O)c2ccccc2S1(=O)=O,.,2,108,-2,.,.,.,.,.,.,
O=C(NCc1ccco1)C1CC(c2c(Cl)cccc2Cl)=NO1 (stereo unspecified),3,-10,108,1,98,98,.,.,.,.,
CC(=O)NC(CC(=O)Nc1ccc(S(=O)(=O)NC2=NCCCCC2)cc1)c1ccccc1 (stereo unspecified),.,8,.,-13,.,.,.,.,.,.,
COc1ccc(NS(=O)(=O)c2ccc(C)c(NC(=O)CN3C(=O)NC4(CCCC4)C3=O)c2)cc1,.,106*,112,82*,.,.,0,55*,58*,2,Fluor interf inh=>100
CC(C)C[C@H]1CN=C(Nc2ccccc2)N1CC1CCC(C(C)(C)C)CC1 (stereo partly specified),.,87*,111,56*,.,.,-2,73*,23,14,
c1ccc2c(C[C@@H]3CNCCN3CC3CCCCC3)cccc2c1,.,60*,107,44*,.,.,2,58*,8,9,
COc1ccccc1-c1sc2cc3c(cc2c1-c1ccc(OCCN2CCCCC2)cc1)OCO3,.,77*,104,59*,.,.,0,69*,9,1,
OCCN1CCN(CC/C=C2/c3ccccc3Sc3ccc(Cl)cc32)CC1,.,74*,105,43*,.,.,4,60*,12,6,
COC(=O)c1ccccc1S(=O)(=O)N1CCC(C(=O)N2CCC2)CC1,.,79*,98,55*,.,.,0,64*,27,-1,
N#Cc1ccccc1NCc1ccccc1,6,12,113,10,105,102,.,.,.,.,
CCCn1c(SCC(=O)Nc2ccccc2C(=O)NC2CC2)n[nH]c1=O,.,8,92,-5,.,.,.,.,.,.,
COC(=O)C1=C(C)N(Cc2ccccc2)C(=NCc2cccc(C(F)(F)F)c2)N[C@H]1c1cccc(C(F)(F)F)c1,.,90*,111,74*,.,.,4,94*,33,12,
COc1cc(OC)cc(-c2sc3ccc(OC)cc3c2C#CC2(N)CCCCC2)c1,.,84*,.,67*,.,.,3,77*,23,2,
